Key:
Format in all cases: toxicity, cell-based
HEK-293T [1] = experiment: Multiplex assay against HEK293T; conditions: human;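 on Population Tubulin-Different-Phenotype (%): share of the cells with healthy nuclei that show this phenotype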
How it was run: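 Values for tubulin, mitochondrial-mass and membrane-permeability phenotypes are per cents of cells with healthy nuclei. These cells were identified by CellPathfinder machine-learning gating of live cells that had been stained at seeding with Hoechst33342, BioTracker Green Microtubule Cytoskeleton Dye, MitoTracker Red and Annexin V Alexa Fluor 680 and imaged on a CQ1 microscope at 37°C and 5% CO2 after compound addition. The gating first set Hoechst high-intensity objects apart from normal cells, then split normal cells into healthy, pyknosed or fragmented nuclei, and pyknosed cells into mitotic or apoptotic.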

Fibroblast = experiment: Incucyte cell viability with human fibroblast; conditions: 10 µM, compound concentration 10 uM; further: filed as whole numbers so only -1 and 0 and 1 occur
HEK-293T [2] = experiment: Incucyte cell viability with HEK293T; conditions: human, 10 µM, compound concentration 10 uM; further: filed as whole numbers so only -1 and 0 and 1 occur
[3] = 12 h, 1 µM, compound concentration 1 uM, replicate 1
[4] = 12 h, 1 µM, compound concentration 1 uM, replicate 2
[5] = 12 h, 10 µM, compound concentration 10 uM, replicate 1
[6] = 12 h, 10 µM, compound concentration 10 uM, replicate 2
[7] = 24 h, 1 µM, compound concentration 1 uM, replicate 1
[8] = 24 h, 1 µM, compound concentration 1 uM, replicate 2
[9] = 24 h, 10 µM, compound concentration 10 uM, replicate 1
[10] = 24 h, 10 µM, compound concentration 10 uM, replicate 2
[11] = 6 h, replicate number 1, timepoint 6 hours
[12] = 12 h, replicate number 1, timepoint 12 hours
[13] = 18 h, replicate number 1, timepoint 18 hours
[14] = 24 h, replicate number 1, timepoint 24 hours

Structure (SMILES): Cc1cn(-c2cc(NC(=O)c3ccc4c(c3)CN(c3cncnc3)C[C@@H]4C)cc(C(F)(F)F)c2)cn1
- Population Apoptotic (%) (HEK-293T [1]; [3]): 15%
- Population Fragmented Nuclei (%) (HEK-293T [1]; [3]): 25%
- Population Healthy Nuclei (%) (HEK-293T [1]; [3]): 52%
- Population Hoechst High Intensity Objects (%) (HEK-293T [1]; [3]): 20%
- Population Membrane Permeable-Phenotype (%) (HEK-293T [1]; [3]): 5%
- Population Mitochondria Different-Phenotype (%) (HEK-293T [1]; [3]): 6%
- Population Mitotic Cells (%) (HEK-293T [1]; [3]): 84%
- Population Normal (%) (HEK-293T [1]; [3]): 79%
- Population Pyknosed Nuclei (%) (HEK-293T [1]; [3]): 22%
- Population Tubulin-Different-Phenotype (%) (HEK-293T [1]; [3]): 4%
- Total Cell Count (HEK-293T [1]; [3]): 536
- Population Apoptotic (%) (HEK-293T [1]; [4]): 8%
- Population Fragmented Nuclei (%) (HEK-293T [1]; [4]): 6%
- Population Healthy Nuclei (%) (HEK-293T [1]; [4]): 87%
- Population Hoechst High Intensity Objects (%) (HEK-293T [1]; [4]): 3%
- Population Membrane Permeable-Phenotype (%) (HEK-293T [1]; [4]): 2%
- Population Mitochondria Different-Phenotype (%) (HEK-293T [1]; [4]): 8%
- Population Mitotic Cells (%) (HEK-293T [1]; [4]): 91%
- Population Normal (%) (HEK-293T [1]; [4]): 96%
- Population Pyknosed Nuclei (%) (HEK-293T [1]; [4]): 5%
- Total Cell Count (HEK-293T [1]; [4]): 1397
- Population Apoptotic (%) (HEK-293T [1]; [5]): 17%
- Population Fragmented Nuclei (%) (HEK-293T [1]; [5]): 17%
- Population Healthy Nuclei (%) (HEK-293T [1]; [5]): 62%
- Population Hoechst High Intensity Objects (%) (HEK-293T [1]; [5]): 13%
- Population Membrane Permeable-Phenotype (%) (HEK-293T [1]; [5]): 12%
- Population Mitochondria Different-Phenotype (%) (HEK-293T [1]; [5]): 6%
- Population Mitotic Cells (%) (HEK-293T [1]; [5]): 82%
- Population Normal (%) (HEK-293T [1]; [5]): 86%
- Population Pyknosed Nuclei (%) (HEK-293T [1]; [5]): 20%
- Population Tubulin-Different-Phenotype (%) (HEK-293T [1]; [5]): 37%
- Total Cell Count (HEK-293T [1]; [5]): 653
- Population Apoptotic (%) (HEK-293T [1]; [6]): 16%
- Population Fragmented Nuclei (%) (HEK-293T [1]; [6]): 5%
- Population Healthy Nuclei (%) (HEK-293T [1]; [6]): 88%
- Population Hoechst High Intensity Objects (%) (HEK-293T [1]; [6]): 4%
- Population Membrane Permeable-Phenotype (%) (HEK-293T [1]; [6]): 5%
- Population Mitochondria Different-Phenotype (%) (HEK-293T [1]; [6]): 24%
- Population Mitotic Cells (%) (HEK-293T [1]; [6]): 83%
- Population Normal (%) (HEK-293T [1]; [6]): 95%
- Population Pyknosed Nuclei (%) (HEK-293T [1]; [6]): 5%
- Population Tubulin-Different-Phenotype (%) (HEK-293T [1]; [6]): 40%
- Total Cell Count (HEK-293T [1]; [6]): 1483
- Population Apoptotic (%) (HEK-293T [1]; [7]): 23%
- Population Fragmented Nuclei (%) (HEK-293T [1]; [7]): 16%
- Population Healthy Nuclei (%) (HEK-293T [1]; [7]): 72%
- Population Hoechst High Intensity Objects (%) (HEK-293T [1]; [7]): 15%
- Population Membrane Permeable-Phenotype (%) (HEK-293T [1]; [7]): 9%
- Population Mitochondria Different-Phenotype (%) (HEK-293T [1]; [7]): 3%
- Population Mitotic Cells (%) (HEK-293T [1]; [7]): 76%
- Population Normal (%) (HEK-293T [1]; [7]): 84%
- Population Pyknosed Nuclei (%) (HEK-293T [1]; [7]): 11%
- Population Tubulin-Different-Phenotype (%) (HEK-293T [1]; [7]): 3%
- Total Cell Count (HEK-293T [1]; [7]): 545
- Population Apoptotic (%) (HEK-293T [1]; [8]): 6%
- Population Fragmented Nuclei (%) (HEK-293T [1]; [8]): 15%
- Population Healthy Nuclei (%) (HEK-293T [1]; [8]): 81%
- Population Hoechst High Intensity Objects (%) (HEK-293T [1]; [8]): 2%
- Population Membrane Permeable-Phenotype (%) (HEK-293T [1]; [8]): 5%
- Population Mitochondria Different-Phenotype (%) (HEK-293T [1]; [8]): 2%
- Population Mitotic Cells (%) (HEK-293T [1]; [8]): 93%
- Population Normal (%) (HEK-293T [1]; [8]): 97%
- Population Pyknosed Nuclei (%) (HEK-293T [1]; [8]): 2%
- Population Tubulin-Different-Phenotype (%) (HEK-293T [1]; [8]): 5%
- Total Cell Count (HEK-293T [1]; [8]): 2221
- Population Apoptotic (%) (HEK-293T [1]; [9]): 15%
- Population Fragmented Nuclei (%) (HEK-293T [1]; [9]): 16%
- Population Healthy Nuclei (%) (HEK-293T [1]; [9]): 73%
- Population Hoechst High Intensity Objects (%) (HEK-293T [1]; [9]): 12%
- Population Membrane Permeable-Phenotype (%) (HEK-293T [1]; [9]): 29%
- Population Mitochondria Different-Phenotype (%) (HEK-293T [1]; [9]): 6%
- Population Mitotic Cells (%) (HEK-293T [1]; [9]): 84%
- Population Normal (%) (HEK-293T [1]; [9]): 87%
- Population Pyknosed Nuclei (%) (HEK-293T [1]; [9]): 10%
- Population Tubulin-Different-Phenotype (%) (HEK-293T [1]; [9]): 54%
- Total Cell Count (HEK-293T [1]; [9]): 740
- Population Apoptotic (%) (HEK-293T [1]; [10]): 8%
- Population Fragmented Nuclei (%) (HEK-293T [1]; [10]): 12%
- Population Healthy Nuclei (%) (HEK-293T [1]; [10]): 84%
- Population Hoechst High Intensity Objects (%) (HEK-293T [1]; [10]): 3%
- Population Membrane Permeable-Phenotype (%) (HEK-293T [1]; [10]): 14%
- Population Mitochondria Different-Phenotype (%) (HEK-293T [1]; [10]): 7%
- Population Mitotic Cells (%) (HEK-293T [1]; [10]): 91%
- Population Normal (%) (HEK-293T [1]; [10]): 96%
- Population Pyknosed Nuclei (%) (HEK-293T [1]; [10]): 3%
- Population Tubulin-Different-Phenotype (%) (HEK-293T [1]; [10]): 55%
- Total Cell Count (HEK-293T [1]; [10]): 2031
- Growth Rate (Fibroblast; 0 h, replicate number 2, timepoint 0 hours): 0
- Growth Rate (Fibroblast; [11]): 0
- Growth Rate (Fibroblast; [12]): 0
- Growth Rate (Fibroblast; 12 h, replicate number 2, timepoint 12 hours): 1
- Growth Rate (Fibroblast; [13]): 0
- Growth Rate (Fibroblast; [14]): 0
- Growth Rate (HEK-293T [2]; [11]): 0
- Growth Rate (HEK-293T [2]; [12]): 0
- Growth Rate (HEK-293T [2]; [13]): 0
- Growth Rate (HEK-293T [2]; [14]): 0

— ChEMBL document CHEMBL4689842, “EUbOPEN Chemogenomics Library wave 1” (2021)
